In publication PMC6916429 (ACS infectious diseases, 2019):
Values joined by “and” are separate entries in the source; they are usually repeats but may differ in a detail not shown here. Equal entries are not always repeated.

T1: S. aureus ClpP (caseinolytic protease) (S. aureus NCTC 8325), Q2G036
T1 chain: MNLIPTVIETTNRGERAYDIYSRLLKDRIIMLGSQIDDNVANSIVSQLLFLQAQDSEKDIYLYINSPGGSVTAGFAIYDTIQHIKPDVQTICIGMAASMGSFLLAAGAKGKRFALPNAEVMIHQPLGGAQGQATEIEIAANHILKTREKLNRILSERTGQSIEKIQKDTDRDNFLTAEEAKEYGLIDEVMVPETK

B1: S. aureus ClpP (caseinolytic protease), Q2G036 1-195 (enzyme)
chain: T1 chain

Legend:
[1] = system: S. aureus biofilms (UAMS-1); assay: Biofilm killing assay; type: cell-based; conditions: 10 times the MIC, 24 hours, compared with the control
In short: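 Overnight stationary UAMS-1 culture diluted 1:20 in BHI broth and grown 24 h at 37 °C in tissue-culture-treated 96-well plates. Wells PBS-washed twice, then exposed to test compound in fresh medium for 24 h. Washed again, biofilms disrupted by sonication in PBS, serially diluted, and spotted on BHI agar overnight at 37 °C for cfu counts. One-way ANOVA with Dunnett's test.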

[2] = biological target: T1, S. aureus ClpP (caseinolytic protease) …; assay: AUC; conditions: remark: other sources report otherwise
[3] = biological target: T1, S. aureus ClpP (caseinolytic protease) …; assay: crystal structure; conditions: remark: other sources report otherwise

Row | Molecule | reduction in growth of mature S. aureus biofilms [1] | stoichiometry N [2] | stoichiometry N [3]
1 | CO[C@H]1/C=C/O[C@@]2(C)Oc3c(C)c(O)c4c(O)c(c(/C=N/N5CCN(C)CC5)c(O)c4c3C2=O)NC(=O)/C(C)=C\C=C\[C@H](C)[C@H](O)[C@@H](C)[C@@H](O)[C@@H](C)[C@H](OC(C)=O)[C@@H]1C [rifampin] | limited reduction |  | 
2 | B1 |  | 14 and 7 | 14
